pIC50: −log10 of the molar value. Where only a bound is given, the exact number is not on record here.

Holding throughout (assay type): functional, cell-based
The subject of one assay is RKO. Put plainly: Cytotoxicity against human RKO cells assessed as decrease in cell viability after 48 hrs by MTT assay. In outline: (§1)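 Cells grown in DMEM Glutamax with 10% FBS, 2.5 μg/mL fungizone, 100 IU/mL penicillin and 100 μg/mL streptomycin. Seeded at 3.3 × 10^4 cells/mL and left 24 h (37 °C, 5% CO2) to adhere. Pure compounds added as dilutions from 50 to 0.003 μg/mL for 48 h. MTT 0.5 mg/mL for 3 h, formazan dissolved in DMSO, absorbance read at 550 nm. Triplicates averaged; IC50 taken from dose–response curves.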

A further assay concerns T47D. Briefly: Cytotoxicity against human T47D cells assessed as decrease in cell viability after 48 hrs by MTT assay. In a few lines: as §1
(Tetrazolium assays rely on reduction of a dye to a coloured formazan, in cell work by metabolically active cells.)

For the next assay, the system named is MG-63. Put plainly: Cytotoxicity against human MG63 cells assessed as decrease in cell viability after 48 hrs by MTT assay. As to conditions: MG-63, 48 h. In a few lines: as §1

Take `CCCCCCC(Cl)CCCCCc1c(O)cc(CCCCCCC(Cl)CCCC)cc1O[C@@H]1OC[C@@H](O)[C@H](O)[C@H]1O` (some centres undefined): the negative logarithm of the IC50 (pIC50) is 4.40 in the assay with RKO, 4.66 with T47D and 4.41 in the assay with MG-63.

For `CCCCCCCCCC(Cl)CCCCCc1cc(O)c(CCCCCC(Cl)CCCCCC)c(O[C@@H]2OC[C@@H](O)[C@H](O)[C@H]2O)c1` (some centres undefined), the negative logarithm of the IC50 (pIC50) in the assay with RKO, in the assay on T47D and in the assay with MG-63 was below 5.00 in each case.

`CCCCCCC(Cl)CCCCCc1cc(O)c(CCCCCC(Cl)CCCCCC)c(O[C@@H]2OC[C@@H](O)[C@H](O)[C@H]2O)c1` (some centres undefined): the pIC50 in the assay with RKO, in the assay with T47D and with MG-63 was below 5.00 in each case.

With `CCCCCCCC(Cl)(Cl)CCCCCc1cc(O)c(CCCCCC(Cl)CCCCCC)c(O[C@@H]2OC[C@@H](O)[C@H](O)[C@H]2O)c1` (some centres undefined), the pIC50 was below 5.00 in the assay with RKO, 4.22 in the assay on T47D and below 5.00 with MG-63.

For `CCCCCCCC(Cl)CCCCCc1cc(O)c(CCCCCC(Cl)CCCCCC)c(O[C@@H]2OC[C@@H](O)[C@H](O)[C@H]2O)c1` (some centres undefined), the negative-log IC50 (pIC50) with RKO was 4.40; in the assay with T47D, 4.64; in the assay on MG-63, 4.66.

As to `CCCCCCCCC(Cl)CCCCCc1cc(O)c(CCCCCC(Cl)CCCCCC)c(O[C@@H]2OC[C@@H](O)[C@H](O)[C@H]2O)c1` (some centres undefined), the pIC50 with RKO, with T47D and with MG-63 was below 5.00 throughout.

As for `CCCCCCCCCCCCCc1cc(O)c(CCCCCC(Cl)CCCCCC)c(O[C@@H]2OC[C@@H](O)[C@H](O)[C@H]2O)c1` (some centres undefined), the pIC50 with RKO, in the assay with T47D and with MG-63 was below 5.00 throughout.

For the molecule `CCCCCCCCCCCc1cc(O)c(CCCCCC(Cl)CCCCCC)c(O[C@@H]2OC[C@@H](O)[C@H](O)[C@H]2O)c1` (some centres undefined), the pIC50 in the assay on RKO, in the assay on T47D and in the assay with MG-63 was below 5.00 each time.

A word on the pIC50: it is the negative decadic logarithm of the IC50, by convention in mol/L.

Values taken from ChEMBL document CHEMBL4000159, “Bartolosides E-K from a Marine Coccoid Cyanobacterium” (J Nat Prod, 2016).
